MrgX1 antagonist: human MrgX1 receptor antagonism, primary screen; Q96LB2; MRGX1-HEK293 calcium flux, Fluo-4, BAM8-22 antagonism; active compounds read low; B-score at 10 µM; actives 1.3% (n = 310,000);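 active = calcium-response B-score plate-corrected more than 3 library SD below zero, starting fluorescence within 5 deviations, no agonist response on first addition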;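 also: peak minus trough fluorescence over baseline after final BAM8-22 challenge near maximal dose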
Target sequence (Q96LB2 whole entry, looked up): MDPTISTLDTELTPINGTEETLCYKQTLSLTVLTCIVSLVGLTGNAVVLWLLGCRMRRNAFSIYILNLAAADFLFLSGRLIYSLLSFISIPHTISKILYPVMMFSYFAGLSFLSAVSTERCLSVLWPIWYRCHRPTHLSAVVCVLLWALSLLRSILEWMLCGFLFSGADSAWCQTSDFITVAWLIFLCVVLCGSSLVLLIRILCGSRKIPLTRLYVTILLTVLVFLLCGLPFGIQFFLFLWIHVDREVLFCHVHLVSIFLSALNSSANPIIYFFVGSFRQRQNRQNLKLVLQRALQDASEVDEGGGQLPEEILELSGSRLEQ
MrgX1 agonist: human MrgX1 receptor agonism, primary screen | Q96LB2 | MrgX1-HEK293 cells, Fluo-4 calcium fluorescence, agonist mode; active compounds read high | B-score at 10 µM | actives 0.44% (n = 310,000);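 active = calcium response B-score plate-corrected fluorescence ratio at least 3 library SD, with starting fluorescence B-score inside 5 SD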
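Assay system: stable human MrgX1 HEK293 cell line. Quantity: 15,000 cells per well. Schedule: cells plated overnight, dye loaded 0.5 h 37 °C, 0.5 h room temperature. Detection: Fluo-4 NW calcium-flux fluorescence, kinetic read. Read-out basis: peak-minus-minimum fluorescence over baseline, converted to B scores. Control set: positive and negative control wells on each plate.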
RGS4 act: RGS4 potentiation or activation | HEK293 M3R/inducible RGS4, carbachol calcium flux Fluo4; active compounds read low | B-score at 10 µM | actives 0.92% (n = 310,000) | AID 463111;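 active = B-score of the integrated calcium signal more than 4 SD below the library mean, with starting fluorescence not abnormally high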;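 also: negative B-score means reduced calcium response which marks RGS4 activation or potentiation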
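test system = HEK293 cells with stable M3R and inducible RGS4 | schedule = recording 10 s baseline at 1 Hz, 100 s post-agonist | technique = Fluo4-AM (2 µM) calcium-flux fluorescence, kinetic read | measure = Agonist-evoked peak-minus-minimum fluorescence over baseline, integrated ratio, B score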
RGS4 block: inhibitors of human RGS4 | HEK293 M3R/RGS4 inducible, Fluo-4 calcium flux; active compounds read high; triggered by carbachol at its EC20 | actives 0.45% (n = 310,000) | AID 463165 | B-score at 10 µM;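 active = B-score, a plate-corrected calcium signal, over three deviations above library mean, with baseline fluorescence within five deviations of library mean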;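 also: RGS4 expression induced by doxycycline in cells with stable M3 receptor; B-score is computed from the integrated fluorescence ratio over baseline after carbachol; higher B-score means a larger calcium signal and so more RGS4 inhibition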
Target sequence (P49798 whole entry, looked up): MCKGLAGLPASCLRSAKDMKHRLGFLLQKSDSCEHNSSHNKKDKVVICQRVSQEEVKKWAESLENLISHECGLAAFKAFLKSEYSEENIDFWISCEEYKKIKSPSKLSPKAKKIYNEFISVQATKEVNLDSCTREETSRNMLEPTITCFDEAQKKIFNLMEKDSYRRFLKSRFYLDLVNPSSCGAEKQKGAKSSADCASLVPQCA
MrgX1 allo act: human MrgX1 positive allosteric modulation, primary screen; MrgX1-HEK293, Fluo-4 calcium flux, FDSS; active compounds read high; actives 0.63% (n = 310,000); Q96LB2; B-score at 10 µM; AID 588675;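 active = plate-corrected calcium response at least 3 library SD above typical, normal starting fluorescence, not activating the receptor alone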;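 also: compound read alongside a low EC10 to EC30 dose of BAM8-22 agonist; peak minus trough fluorescence over baseline measured at the second addition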
Numbers without * were called inactive; i = inactive; . = no result shown. Hits are enriched below; roughly 3.5% of the tested compounds scored in any of these assays.

SMILES	MrgX1 antagonist	MrgX1 agonist	RGS4 act	RGS4 block	MrgX1 allo act
COc1ccccc1-c1c(C)oc2cc(OC(=O)c3ccco3)ccc2c1=O	i	i	i	i	i
O=C(O)CC/C(=N\Nc1ccc([N+](=O)[O-])cc1)c1ccccc1	-5.9*	i	i	i	i
CC(=O)c1ccc(-c2ccc(C(=O)NC3CC(C)(C)NC(C)(C)C3)o2)cc1	i	i	i	i	i
CCOc1cc(/C=C2\C(=N)N3N=CSC3=NC2=O)ccc1OS(=O)(=O)c1ccccc1	i	57*	i	i	i
COc1ccc(/C=N/Nc2cc(C)nc3ccc(OC)cc23)c(OC)c1	i	i	-7.7*	i	i
O=C1N/C(=C\c2ccc(N3CCOCC3)c(F)c2)C(=O)N1Cc1ccccc1	-8.6*	i	i	i	i
CCOC(=O)C1(Cc2cccc(OC)c2)CCCN(C(=O)CNC(C)=O)C1 (configuration not stated)	i	i	i	i	i
O=C1NC(c2cccs2)C(C(=O)c2ccccc2)C(O)(C(F)(F)F)N1 (configuration not stated)	i	i	i	i	i
CCOC(=O)C1CCN(S(=O)(=O)c2ccc3c(c2)CC(=O)N3C)CC1	i	39*	i	i	i
COc1ccc(C2=NOC(C(=O)NCCCn3ccnc3)C2)cc1 (configuration not stated)	i	i	i	i	i
CC1Sc2ccc(S(=O)(=O)CCC(=O)NC3CCCC(C)C3C)cc2NC1=O (configuration not stated)	i	i	i	i	i
O=C(N/N=C/c1c(O)ccc2ccccc12)c1ccc(Br)o1	-5*	i	i	i	i
COc1cccc(CN2CCN(CC(=O)NCCc3ccccc3)CC2)c1	i	i	i	i	i
COc1cccc2sc(Nc3nc(-c4ccccn4)cs3)nc12	i	i	-8.7*	i	7.8*
CC(C)[C@H](NC(=O)C1CCCC1)c1nc2ccccc2[nH]1	i	i	i	i	i
CCOc1ccc(S(=O)(=O)NC(Cc2cnc[nH]2)C(=O)O)cc1 (configuration not stated)	-4.9*	i	i	i	i
Cc1cccc(C)c1NC(=O)/C(=C/c1ccco1)c1ccccc1	i	i	i	i	12*
COc1c(C)cccc1C(=O)NC(=S)Nc1ccccc1N1CCCC1	i	i	-7.6*	i	i
CC(=O)C1=C(O)C(=O)N(c2ccc(Br)cn2)C1c1ccc(Br)cc1 (configuration not stated)	i	i	i	i	i
COc1ccc(CN2CCN(CCSc3ccc(C)cc3)CC2)c(OC)c1OC	i	i	i	i	i
COc1ccc(/C=C/C(=O)NC(=S)Nc2ccccn2)cc1	i	i	i	i	7.1*
O=C(/C=C/c1ccco1)NC(=S)Nc1ccccn1	i	i	i	i	18*
O=C(/C=C/c1ccc([N+](=O)[O-])cc1)OCC(=O)N1c2ccccc2Sc2ccccc21	i	i	-8.2*	i	i
Nc1c2c(nc3ccc(Br)cc13)N(C1CCCCC1)CC2	i	i	i	i	14*
O=C(Nc1nccs1)c1ccc(NC(=O)C2CC=CCC2C(=O)O)cc1 (configuration not stated)	i	i	i	i	i
SMILES	MrgX1 antagonist	MrgX1 agonist	RGS4 act	RGS4 block	MrgX1 allo act
CC1(C)CC(NC(=O)c2cc(S(=O)(=O)N3CCOCC3)c(Cl)cc2Cl)CC(C)(C)N1	i	i	i	i	i
Clc1ccc(-c2ccc(CNCc3ccccn3)o2)cc1	i	i	i	i	i
Cc1[nH][nH]c(=O)c1C(c1ccc(-c2ccc(Cl)c(Cl)c2)o1)c1c(C)[nH][nH]c1=O	i	i	i	i	i
O=C(c1cc(-c2cccs2)nn1-c1ccccc1)N1CCN(S(=O)(=O)c2ccccc2)CC1	i	i	-7.2*	i	i
CCOc1ccc(C(=O)NNC2CC(=O)N(CCc3ccccc3)C2=O)cc1OC (configuration not stated)	-5.5*	i	i	i	i
CC(C)N1C(=O)CCC1C(=O)N1CCC(Cc2ccccc2)CC1 (configuration not stated)	-5.9*	i	i	i	i
O=C(CN1C(=O)/C(=C/c2ccccc2)Sc2ccccc21)NCCCN1CCOCC1	i	i	i	i	i
COc1cc(OC)cc(C(=O)NNC(=O)NC2CCCCC2)c1	-7*	i	i	i	i
O=C1/C(=C\c2cc(Cl)c(O)c(Cl)c2)SC(=S)N1Cc1ccccc1	i	i	i	i	i
CCCCn1c(N)c(N(CCC(C)C)C(=O)C2CC(=O)N(c3ccc(OC)cc3OC)C2)c(=O)[nH]c1=O (configuration not stated)	i	i	i	i	i
COc1ccc([N+](=O)[O-])cc1NC(=O)CSc1nc(C)c(C)c(C)n1	-4.5*	i	i	i	i
C/C=C(/C)C(=O)Nc1cccc(C2=NOC3(C2)C[C@@H](C(N)=O)N(C(=O)CCCCC)C3)c1 (some centres not stated)	i	i	i	i	i
O=C(CC1Sc2ccccc2NC1=O)Nc1ccccc1[N+](=O)[O-] (configuration not stated)	-6.7*	i	i	i	i
Cc1cccnc1Nc1nc(-c2ccc(O)cc2)cs1	i	i	i	i	i
CN(C)c1ccc(/C=C2\C(=N)N3N=C(CC(=O)N4CCCCC4)SC3=NC2=O)cc1	i	55*	i	i	i
CCN(CC#CCC(O)(c1ccccc1)C1CCCC1)C(C)C (configuration not stated)	i	i	-7.4*	i	i
Cc1ccc(-c2nc(S(=O)(=O)c3ccc(C)cc3)c(SCC(N)=O)o2)cc1	i	i	i	i	i
NC(=NCCCCCCN=C(N)/N=C(\N)Nc1ccc(Cl)cc1)/N=C(\N)Nc1ccc(Cl)cc1	-5.7*	i	i	i	i
COc1ccccc1C(C(=O)NC1CCCC1)N(C(=O)c1csnn1)C1CC1 (configuration not stated)	i	i	i	i	i
O=c1ccnc(Sc2ncccc2[N+](=O)[O-])[nH]1	-5*	i	i	i	i
COc1ccccc1NC(=O)c1[nH]c(C)c(C(C)=O)c1C	i	i	.	.	i
CCN(CC)c1ccc(C(=O)Nc2ccccc2)cc1[N+](=O)[O-]	i	i	i	i	i
CC(C)NC(=O)NC(=O)COC(=O)c1cc[n+]([O-])cc1	i	i	i	i	i
